Molecules are shown by their SMILES. Calls of active or inactive are those of the source.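 How the source made its calls: active means residual nuclease activity at or below 52% of the solvent-only control; inactive means the rest.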

Chain of RecBCD enzyme subunit RecC (Escherichia coli (strain K12)) + RecBCD enzyme subunit RecB (Escherichia coli (strain K12)) (P07648 whole entry, looked up): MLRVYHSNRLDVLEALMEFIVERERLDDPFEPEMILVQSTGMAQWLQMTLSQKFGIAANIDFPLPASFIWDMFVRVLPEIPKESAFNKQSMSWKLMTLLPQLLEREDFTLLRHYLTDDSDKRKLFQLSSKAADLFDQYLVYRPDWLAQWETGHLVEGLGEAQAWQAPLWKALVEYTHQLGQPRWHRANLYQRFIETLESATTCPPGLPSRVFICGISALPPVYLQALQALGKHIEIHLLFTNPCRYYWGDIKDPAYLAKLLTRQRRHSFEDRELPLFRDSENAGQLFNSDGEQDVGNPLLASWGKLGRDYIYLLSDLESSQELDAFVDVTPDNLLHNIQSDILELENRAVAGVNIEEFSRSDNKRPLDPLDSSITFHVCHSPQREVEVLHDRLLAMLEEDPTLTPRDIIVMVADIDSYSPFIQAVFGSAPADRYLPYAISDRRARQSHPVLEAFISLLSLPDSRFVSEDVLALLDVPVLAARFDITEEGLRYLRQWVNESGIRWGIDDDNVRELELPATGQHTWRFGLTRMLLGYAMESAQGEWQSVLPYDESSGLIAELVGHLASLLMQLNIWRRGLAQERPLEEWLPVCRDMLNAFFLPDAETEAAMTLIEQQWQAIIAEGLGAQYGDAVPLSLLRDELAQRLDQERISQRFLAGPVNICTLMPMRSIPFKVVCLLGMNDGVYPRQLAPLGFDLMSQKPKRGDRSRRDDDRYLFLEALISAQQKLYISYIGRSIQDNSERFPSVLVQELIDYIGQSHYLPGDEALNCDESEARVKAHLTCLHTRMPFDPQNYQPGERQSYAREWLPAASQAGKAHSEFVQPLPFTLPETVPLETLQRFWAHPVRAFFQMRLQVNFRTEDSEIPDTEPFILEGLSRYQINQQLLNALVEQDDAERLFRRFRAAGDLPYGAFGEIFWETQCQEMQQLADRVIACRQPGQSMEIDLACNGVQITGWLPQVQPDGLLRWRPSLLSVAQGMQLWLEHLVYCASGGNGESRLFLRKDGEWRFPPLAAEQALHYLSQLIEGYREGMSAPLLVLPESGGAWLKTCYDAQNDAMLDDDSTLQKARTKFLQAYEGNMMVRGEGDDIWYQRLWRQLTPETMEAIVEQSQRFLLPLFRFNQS
Chain of RecBCD enzyme subunit RecC (Escherichia coli (strain K12)) + RecBCD enzyme subunit RecB (Escherichia coli (strain K12)) (P08394 whole entry, looked up): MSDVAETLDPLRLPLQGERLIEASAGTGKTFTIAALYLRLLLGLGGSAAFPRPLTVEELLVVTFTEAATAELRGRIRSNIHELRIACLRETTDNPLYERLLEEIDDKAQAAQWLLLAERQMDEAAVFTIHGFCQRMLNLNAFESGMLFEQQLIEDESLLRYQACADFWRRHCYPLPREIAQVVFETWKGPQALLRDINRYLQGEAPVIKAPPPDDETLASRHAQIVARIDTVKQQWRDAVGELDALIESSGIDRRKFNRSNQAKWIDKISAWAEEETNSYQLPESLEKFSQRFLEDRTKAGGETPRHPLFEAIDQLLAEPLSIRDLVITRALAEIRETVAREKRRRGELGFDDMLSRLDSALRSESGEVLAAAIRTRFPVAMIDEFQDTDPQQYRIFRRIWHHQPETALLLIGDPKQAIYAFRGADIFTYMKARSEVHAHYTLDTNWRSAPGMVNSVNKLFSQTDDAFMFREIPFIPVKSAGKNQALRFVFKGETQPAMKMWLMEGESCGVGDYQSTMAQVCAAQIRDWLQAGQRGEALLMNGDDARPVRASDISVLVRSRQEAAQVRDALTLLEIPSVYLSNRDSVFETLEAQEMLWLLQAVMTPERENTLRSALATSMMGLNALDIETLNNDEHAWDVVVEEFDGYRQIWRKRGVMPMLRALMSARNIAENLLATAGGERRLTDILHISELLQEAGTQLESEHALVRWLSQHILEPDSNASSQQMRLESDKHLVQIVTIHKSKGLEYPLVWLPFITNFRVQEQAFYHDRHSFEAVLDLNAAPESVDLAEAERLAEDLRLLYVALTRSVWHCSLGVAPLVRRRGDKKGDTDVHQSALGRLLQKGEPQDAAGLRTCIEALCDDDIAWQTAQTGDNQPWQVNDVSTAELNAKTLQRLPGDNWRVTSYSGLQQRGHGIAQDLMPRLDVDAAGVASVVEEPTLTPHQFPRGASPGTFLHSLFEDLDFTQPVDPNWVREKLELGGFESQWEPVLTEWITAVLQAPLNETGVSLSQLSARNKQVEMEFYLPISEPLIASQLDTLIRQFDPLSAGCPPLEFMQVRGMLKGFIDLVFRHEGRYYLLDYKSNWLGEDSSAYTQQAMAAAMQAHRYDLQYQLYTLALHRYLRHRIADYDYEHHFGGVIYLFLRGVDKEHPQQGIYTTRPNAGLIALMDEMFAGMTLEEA

The target in the test is RecBCD enzyme subunit RecC (Escherichia coli (strain K12)) + RecBCD enzyme subunit RecB (Escherichia coli (strain K12)) (UniProt P07648+P08394). As to the kind of experiment: RecBCD dsDNA exonuclease activity remaining – biochemical, radioactivity readout, 50 µM single dose, counter-screen for AddAB inhibitor project, late-stage follow-up (AID 623922). As to conditions: purified RecBCD, [3H] dsDNA nuclease, TCA-soluble radioactivity; at 50 µM; active compounds read low. The method in brief:
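Test system: purified Escherichia coli RecBCD helicase-nuclease enzyme; benchmarks: DMSO control and no-enzyme background; schedule: mixing on ice, 20 min reaction at 37 °C; signal: radioactivity counts of acid-soluble DNA digestion products; probe or stimulus: [3H] T7 dsDNA, 6 µM nucleotides; medium: pH 8.5, 10 mM MgCl2, 25 µM ATP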
With `CCn1cc(C(=O)O)c(=O)c2cnc(N3CCN(C(=S)Nc4cccc(C(F)(F)F)c4)CC3)nc21`, the residual nuclease activity was 8%.
As to `CCn1cc(C(=O)O)c(=O)c2cnc(N3CCN(C(=S)NC4CC5CCC4C5)CC3)nc21` (configuration not stated), the residual nuclease activity was 75% (inactive).
For the molecule `CCn1cc(C(=O)O)c(=O)c2cnc(N3CCN(C(=S)NC(C)c4ccccc4)CC3)nc21` (configuration not stated), the residual nuclease activity was 27%.
Consider `CCn1cc(C(=O)O)c(=O)c2cnc(N3CCN(C(=S)Nc4ccc(Cl)cc4)CC3)nc21`, for which the residual nuclease activity was 50%.
As for `CCn1cc(C(=O)O)c(=O)c2cnc(N3CCN(C(=S)Nc4ccc(F)cc4)CC3)nc21`, the figure is 51%; as for `CCn1cc(C(=O)O)c(=O)c2cnc(N3CCN(C(=S)NC(=O)c4cccc(C)c4)CC3)nc21`, 47%.
As for `CCn1cc(C(=O)O)c(=O)c2cnc(N3CCN(C(=S)Nc4ccccc4C(F)(F)F)CC3)nc21`, the figure is 43%.
To `CCn1cc(C(=O)O)c(=O)c2cnc(N3CCN(C(=S)Nc4ccccc4)CC3)nc21` belongs 68% (inactive); to `CCn1cc(C(=O)O)c(=O)c2cnc(N3CCN(C(=S)NCc4ccccc4)CC3)nc21`, 45%; to `CCn1cc(C(=O)O)c(=O)c2cnc(N3CCN(C(=O)Nc4ccccc4)CC3)nc21`, 91% (inactive).
Consider `CCn1cc(C(=O)O)c(=O)c2cnc(N3CCNCC3)nc21`, for which the residual nuclease activity is 93% (inactive).
To `CCn1cc(C(=O)O)c(=O)c2cnc(N3CCN(C(=S)Nc4ccc5c(c4)OCO5)CC3)nc21` belongs 46%.

Values taken from PubChem BioAssay AID623922 (The Scripps Research Institute Molecular Screening Center, 2012).
